Common to all, as to assay type: ADME, organism-based
Data set [1] is described as follows: Oral bioavailability in rat (dose 60 mg/kg p.o.). The note with it: in vivo. The procedure, abridged: (§1)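 Cannulated male Sprague–Dawley rats (300–350 g), fasted 15 h, given 60 mg/kg by oral gavage under light O2/CO2 anaesthesia in 1 mL 5% DMSO/water at pH 8. Arterial plasma sampled 0–120 min and assayed by fluorescence polarization immunoassay. Cmax is observed; AUC0–120 is trapezoidal. F = AUCpo·dose_iv/(AUCiv·dose_po)×100, using iv 3 mg/kg. Mean ± SEM, 4–5 rats.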

The next data set concerns Rattus norvegicus. The data set is described as follows: Bioavailability in rat (dose 3 mg/kg i.v.). Conditions: in vivo, iv.
Data set [2] in a line: Area under the curve at a concentration of 60 mg/kg perorally in rats along with control. Also noted: dose 60 mg/kg, route oral. The note with it: rat, in vivo, po, read-out: AUC 120 (converted). The procedure, abridged: as §1
Data set [3] can be described thus: Maximum plasma concentration at a concentration of 3 mg/kg in rats, intravenously. Also noted: dose 3 mg/kg, route intravenous. The note with it: rat, iv. An outline of the steps:
(§2)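 Male Sprague–Dawley rats (300–350 g) with femoral artery cannula, dosed next day at 3 mg/kg in 0.3 mL heparinized saline via lateral tail vein. Arterial blood drawn at 0, 5, 10, 15, 30, 60, 90, 120 min, and plasma frozen at –70 °C. Gentamicin measured by fluorescence polarization immunoassay (LOD 0.30 μg/mL). Cmax is the observed value; AUC0–120 by linear trapezoidal rule. Mean ± SEM, 4–5 rats.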

Data set [4] in a line: Maximum plasma concentration at a concentration of 60 mg/kg perorally in rats along with control. Also noted: dose 60 mg/kg, route oral. The note with it: rat, po. An outline of the steps:
as §1

Data set [5] in a line: Area under the curve at a concentration of 3 mg/kg in rats, intravenously. Also noted: dose 3 mg/kg, route intravenous. The note with it: rat, in vivo, iv, read-out: AUC 120 (converted). The procedure, abridged: as §2

Usually AUC stands for the area under the concentration-time curve, a measure of exposure. What is called Cmax is the highest concentration seen after dosing.

SMILES strings stand for the structures.

As for `CNC(C)C1CC[C@H](N)[C@@H](OC2[C@@H](O)[C@@H](O[C@H]3OC[C@H](O)[C@@H](NC)[C@@H]3O)[C@H](N)C[C@@H]2N)O1.O=S(=O)(O)O` (stereo partly drawn), the bioavailability in data set [1] amounted to 1.4%. In the data set with Rattus norvegicus, this compound came in with an F of 100%. Also, the AUC in data set [2] is 1180 ng·h/mL; in data set [5], 4180 ng·h/mL. In addition, the Cmax worked out at 8190 ng/mL in data set [3] and 770 ng/mL in data set [4].
With `CN[C@@H]1C(O)[C@H](O[C@@H]2C(O)C(O[C@H]3OC(CN)CCC3N)[C@@H](N)C[C@H]2N)OC[C@@H]1O.O=S(=O)(O)O` (stereo partly drawn), in data set [1] (read-out: Bioavailabiility), the bioavailability was 1.4%. In the data set with Rattus norvegicus, this compound displayed a Bioavailabiility of 100%. Moreover, the AUC in data set [2] was 1180 ng·h/mL; in data set [5], 4180 ng·h/mL. The values for the Cmax in data set [3] and in data set [4] were 8190 ng/mL and 770 ng/mL, respectively.
Take `CN[C@@H]1[C@H](O)[C@H](O[C@H]2[C@H](N)C[C@H](N)C(O[C@H]3OC(C(C)N)CC[C@@H]3N)[C@H]2O)OC[C@@H]1O.O=S(=O)(O)O` (stereo partly drawn): in data set [1], the bioavailability is 1.4%. The compound further yielded a F in the data set with Rattus norvegicus of 100%. For the same compound, the AUC in data set [2] is 1180 ng·h/mL; in data set [5], 4180 ng·h/mL. For the same compound, the Cmax was determined as 8190 ng/mL in data set [3] and 770 ng/mL in data set [4].

The record behind these values is ChEMBL document CHEMBL1148488, “Design, synthesis, and evaluation of a liposaccharide drug delivery agent: application to the gastrointestinal absorption of gentamicin” (J Med Chem, 2004).
